Measured values from ChEMBL document CHEMBL4765319, “Identification of a new series of flavopiridol-like structures as kinase inhibitors with high cytotoxic potency” (Eur J Med Chem, 2020).

Legend:
[1] = molecular target: T1, Glycogen synthase kinase-3 beta (Homo sapiens, UniProt P49841); assay: Potency index, ratio of flavopiridol IC50 to test compound IC50 for human GSK3beta in presence of ATP by ADP-glo luminescent assay
K562 [2] = assay: Cell cycle arrest in human K562 cells assessed as accumulation at G2/M phase at 25 nM after 24 hrs by propidium iodide staining-based flow cytometric analysis (reference value: 12.9 %); assay type: functional
HCT-116 [3] = assay: Cell cycle arrest in human HCT-116 cells assessed as accumulation at S phase at 200 nM after 24 hrs by propidium iodide staining-based flow cytometric analysis (reference value: 47.6 %); assay type: functional
SK-BR-3 = assay: Antiproliferative activity against human SK-BR-3 cells assessed as reduction in cell viability incubated for 72 hrs by CellTiter-Blue fluorescence assay; settings: SK-BR-3, 72 h
MIA PaCa-2 = assay: Antiproliferative activity against human MIA PaCa-2 cells assessed as reduction in cell viability incubated for 72 hrs by CellTiter-Blue fluorescence assay; settings: MIA PaCa-2, 72 h
[4] = Inhibition of human CDK10/cyclin M by ADP-Glo assay
HCT-116 [5] = assay: Cell cycle arrest in human HCT-116 cells assessed as increase in accumulation at G0/G1 phase after 24 hrs by propidium iodide staining-based flow cytometric analysis; assay type: functional; settings: dose 100-500 nM
[6] = molecular target: T1, Glycogen synthase kinase-3 beta; assay: Inhibition of human GSK3beta assessed as residual activity at 1 uM in presence of ATP by ADP-glo luminescent assay relative to control
Summary of the method: (§1)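 Human kinases assayed by ADP-Glo luminescence with 10 μM ATP, compound at 10 or 1 μM. Activity is expressed as % of maximal activity relative to a DMSO control, mean n = 2.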

[7] = molecular target: Cyclin-dependent kinase 5/CDK5 activator 1 (Homo sapiens, UniProt Q00535); assay: Inhibition of human CDK5/p25 in presence of ATP by ADP-glo luminescent assay; assay type: protein-complex assay
Chain of Cyclin-dependent kinase 5/CDK5 activator 1 (Q00535 whole entry): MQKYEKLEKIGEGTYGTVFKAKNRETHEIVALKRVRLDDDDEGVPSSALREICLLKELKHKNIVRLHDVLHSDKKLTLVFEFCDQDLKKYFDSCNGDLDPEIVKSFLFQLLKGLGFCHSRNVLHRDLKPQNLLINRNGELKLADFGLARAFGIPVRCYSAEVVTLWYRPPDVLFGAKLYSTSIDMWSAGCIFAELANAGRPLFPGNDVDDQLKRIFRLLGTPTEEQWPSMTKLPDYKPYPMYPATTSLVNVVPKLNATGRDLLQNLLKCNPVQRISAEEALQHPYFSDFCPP
Chain of Cyclin-dependent kinase 5/CDK5 activator 1 (Q15078 whole entry, further chain): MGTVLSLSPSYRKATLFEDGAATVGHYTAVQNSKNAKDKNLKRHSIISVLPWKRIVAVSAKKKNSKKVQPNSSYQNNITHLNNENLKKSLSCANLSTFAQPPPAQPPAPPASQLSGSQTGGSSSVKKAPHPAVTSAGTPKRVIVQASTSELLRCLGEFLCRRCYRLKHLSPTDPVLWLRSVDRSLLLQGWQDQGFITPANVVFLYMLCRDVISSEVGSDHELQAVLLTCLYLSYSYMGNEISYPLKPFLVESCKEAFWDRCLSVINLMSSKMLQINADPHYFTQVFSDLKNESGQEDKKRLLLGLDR
Summary of the method: (§2)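 Human kinases tested over roughly 0.0003–10 μM by ADP-Glo luminescence with 10 μM ATP, in duplicate. IC50 is taken from dose-response curves.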

K562 [8] = assay: Cell cycle arrest in human K562 cells assessed as increase in accumulation at G0/G1 phase after 24 hrs by propidium iodide staining-based flow cytometric analysis; assay type: functional; settings: dose 25-100 nM
[9] = molecular target: Glycogen synthase kinase-3 alpha (Homo sapiens, UniProt P49840); assay: Inhibition of human GSK3alpha by ADP-Glo assay
Chain of Glycogen synthase kinase-3 alpha (P49840 whole entry): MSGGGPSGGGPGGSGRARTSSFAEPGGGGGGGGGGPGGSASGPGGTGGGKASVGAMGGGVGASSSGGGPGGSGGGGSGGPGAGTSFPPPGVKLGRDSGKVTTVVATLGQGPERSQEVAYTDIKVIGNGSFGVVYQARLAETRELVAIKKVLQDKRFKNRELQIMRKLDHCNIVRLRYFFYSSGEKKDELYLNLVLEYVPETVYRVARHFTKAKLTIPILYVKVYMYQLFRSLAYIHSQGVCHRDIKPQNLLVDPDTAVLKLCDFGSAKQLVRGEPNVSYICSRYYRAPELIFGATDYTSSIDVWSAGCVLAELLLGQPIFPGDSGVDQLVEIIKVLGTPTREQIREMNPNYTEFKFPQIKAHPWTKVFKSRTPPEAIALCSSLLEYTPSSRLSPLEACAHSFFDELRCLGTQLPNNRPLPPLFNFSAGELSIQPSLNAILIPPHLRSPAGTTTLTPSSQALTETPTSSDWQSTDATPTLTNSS

HCT-116 [10] = assay: Cell cycle arrest in human HCT-116 cells assessed as increase in accumulation at G2/M phase after 24 hrs by propidium iodide staining-based flow cytometric analysis; assay type: functional; settings: dose 100-500 nM
Leishmania major = assay: Inhibition of Leishmania major CK1 assessed as residual activity at 10 uM in presence of ATP by ADP-glo luminescent assay relative to control
PC-3 = assay: Antiproliferative activity against human PC-3 cells assessed as reduction in cell viability incubated for 72 hrs by CellTiter-Blue fluorescence assay; settings: PC-3, 72 h
HCT-116 [11] = assay: Cell cycle arrest in human HCT-116 cells assessed as accumulation at G0/G1 phase at 500 nM after 24 hrs by propidium iodide staining-based flow cytometric analysis (reference value: 20.9 %); assay type: functional
[12] = molecular target: Cyclin-dependent kinase 5/CDK5 activator 1 (Homo sapiens) (UniProt Q00535+Q15078); assay: Inhibition of human CDK5/p25 assessed as residual activity at 1 uM in presence of ATP by ADP-glo luminescent assay relative to control; assay type: protein-complex assay; summary of the method: as §1
Chain of Cyclin-dependent kinase 5/CDK5 activator 1 (Homo sapiens) (Q00535 whole entry): as the sequence (Q00535 whole entry) above
Chain of Cyclin-dependent kinase 5/CDK5 activator 1 (Homo sapiens) (Q15078 99-307 partner limits assumed): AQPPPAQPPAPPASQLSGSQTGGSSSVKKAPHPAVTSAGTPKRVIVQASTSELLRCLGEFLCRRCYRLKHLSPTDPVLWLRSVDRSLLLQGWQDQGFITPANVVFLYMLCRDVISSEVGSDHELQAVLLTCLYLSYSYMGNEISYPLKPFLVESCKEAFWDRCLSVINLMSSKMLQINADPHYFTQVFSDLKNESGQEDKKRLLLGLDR

K562 [13] = assay: Cell cycle arrest in human K562 cells assessed as accumulation at S phase at 25 nM after 24 hrs by propidium iodide staining-based flow cytometric analysis (reference value: […]); assay type: functional
K562 [14] = assay: Cell cycle arrest in human K562 cells assessed as accumulation at G0/G1 phase at 100 nM after 24 hrs by propidium iodide staining-based flow cytometric analysis (reference value: 21.4 %); assay type: functional
Sus scrofa = species on record: Sus scrofa; assay: Inhibition of porcine GSK3alpha/beta assessed as residual activity at 10 uM in presence of ATP by ADP-glo luminescent assay relative to control
Summary of the method: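 Porcine brain GSK3α/β, native and affinity-purified. Assayed by ADP-Glo luminescence with 10 μM ATP and 0.010 μg/μl GS-1 peptide substrate. Buffer A: 10 mM MgCl2, 1 mM EGTA, 1 mM DTT, 25 mM Tris-HCl pH 7.5, 50 μg/ml heparin. Compound tested at 10 or 1 μM. Result is % of maximal activity versus DMSO control, mean of n = 2.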

K562 [15] = assay: Antiproliferative activity against human K562 cells assessed as reduction in cell viability incubated for 72 hrs by CellTiter-Blue resazurin fluorescence assay; settings: K562, 72 h
HCT-116 [16] = assay: Cell cycle arrest in human HCT-116 cells assessed as accumulation at G2/M phase at 200 nM after 24 hrs by propidium iodide staining-based flow cytometric analysis (reference value: 31.5 %); assay type: functional
[17] = molecular target: CDK2/Cyclin A2 (Homo sapiens) (UniProt P24941+P20248); assay: Inhibition of human CDK2/cyclin A assessed as residual activity at 1 uM in presence of ATP by ADP-glo luminescent assay relative to control; assay type: protein-complex assay; summary of the method: as §1
CDK9/cyclin T1 = CDK9/cyclin T1 (Homo sapiens, UniProt P50750); assay: Inhibition of human CDK9/cyclin T in presence of ATP by ADP-glo luminescent assay; assay type: protein-complex assay; summary of the method: as §2
Chain of CDK9/cyclin T1 (O60563 whole entry): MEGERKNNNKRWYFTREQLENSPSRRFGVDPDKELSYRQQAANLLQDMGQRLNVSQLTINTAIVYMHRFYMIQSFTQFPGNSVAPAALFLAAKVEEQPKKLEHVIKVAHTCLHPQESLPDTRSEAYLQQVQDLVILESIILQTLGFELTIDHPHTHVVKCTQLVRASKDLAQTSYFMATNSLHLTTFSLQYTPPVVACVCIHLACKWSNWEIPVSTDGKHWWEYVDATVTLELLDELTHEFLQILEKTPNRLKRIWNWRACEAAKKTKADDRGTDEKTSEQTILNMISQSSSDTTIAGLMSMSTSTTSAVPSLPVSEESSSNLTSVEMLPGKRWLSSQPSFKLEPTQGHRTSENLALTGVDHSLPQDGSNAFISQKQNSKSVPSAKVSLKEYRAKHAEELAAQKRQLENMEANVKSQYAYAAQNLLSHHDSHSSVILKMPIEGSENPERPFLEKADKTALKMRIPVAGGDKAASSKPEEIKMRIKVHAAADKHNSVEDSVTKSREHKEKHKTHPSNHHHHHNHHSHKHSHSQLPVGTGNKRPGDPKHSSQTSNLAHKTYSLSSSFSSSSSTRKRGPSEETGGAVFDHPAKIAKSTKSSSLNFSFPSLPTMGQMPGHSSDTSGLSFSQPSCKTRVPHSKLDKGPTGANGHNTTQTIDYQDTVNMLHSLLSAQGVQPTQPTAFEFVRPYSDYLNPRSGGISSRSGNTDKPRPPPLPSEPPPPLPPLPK
Chain of CDK9/cyclin T1 (P50750 whole entry): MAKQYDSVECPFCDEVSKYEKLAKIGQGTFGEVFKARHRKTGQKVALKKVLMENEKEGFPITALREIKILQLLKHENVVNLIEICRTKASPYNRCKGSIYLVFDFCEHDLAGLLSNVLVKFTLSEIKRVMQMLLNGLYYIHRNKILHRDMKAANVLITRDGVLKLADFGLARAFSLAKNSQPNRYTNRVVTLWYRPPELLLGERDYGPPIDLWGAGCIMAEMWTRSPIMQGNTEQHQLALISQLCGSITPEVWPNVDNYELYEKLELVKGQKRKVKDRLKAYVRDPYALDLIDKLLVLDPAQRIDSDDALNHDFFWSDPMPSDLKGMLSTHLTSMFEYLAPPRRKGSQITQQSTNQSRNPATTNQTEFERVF

K562 [18] = assay: Cell cycle arrest in human K562 cells assessed as accumulation at G0/G1 phase at 50 nM after 24 hrs by propidium iodide staining-based flow cytometric analysis (reference value: 21.4 %); assay type: functional
K562 [19] = assay: Cell cycle arrest in human K562 cells assessed as accumulation at G0/G1 phase at 25 nM after 24 hrs by propidium iodide staining-based flow cytometric analysis (reference value: 21.4 %); assay type: functional
K562 [20] = assay: Cell cycle arrest in human K562 cells assessed as increase in accumulation at G2/M phase after 24 hrs by propidium iodide staining-based flow cytometric analysis; assay type: functional; settings: dose 25-100 nM
HCT-116 [21] = assay: Cell cycle arrest in human HCT-116 cells assessed as accumulation at G2/M phase at 500 nM after 24 hrs by propidium iodide staining-based flow cytometric analysis (reference value: 31.5 %); assay type: functional

T1 sequence (P49841 whole entry, looked up): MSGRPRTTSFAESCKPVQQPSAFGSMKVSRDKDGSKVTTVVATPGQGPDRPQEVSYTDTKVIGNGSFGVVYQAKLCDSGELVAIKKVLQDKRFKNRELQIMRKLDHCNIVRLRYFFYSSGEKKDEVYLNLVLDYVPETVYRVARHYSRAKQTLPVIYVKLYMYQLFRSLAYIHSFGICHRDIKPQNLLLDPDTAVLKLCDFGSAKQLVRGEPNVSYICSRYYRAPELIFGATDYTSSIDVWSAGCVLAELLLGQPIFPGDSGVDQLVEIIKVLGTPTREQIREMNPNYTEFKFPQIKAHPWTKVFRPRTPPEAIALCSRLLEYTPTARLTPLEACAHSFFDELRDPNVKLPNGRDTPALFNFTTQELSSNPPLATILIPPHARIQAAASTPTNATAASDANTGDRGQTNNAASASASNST

CN1CC=C(c2c(O)cc(O)c3c(=O)cc(-c4ccc(Sc5nc6ccccc6n5C)cc4Cl)oc23)CC1
Ratio IC50 [1]: 20 | Activity (K562 [2]): 10.7% | Activity (HCT-116 [3]): 43.1% | IC50 (SK-BR-3): 53.7 nM | IC50 (MIA PaCa-2): 52.9 nM | IC50 [4]: 149 nM | Activity (HCT-116 [5]): Dose-dependent effect | Activity [6]: 12% | IC50 [7]: 1090 nM | Activity (K562 [8]): Dose-dependent effect | IC50 [9]: 70 nM | Activity (HCT-116 [10]): Dose-dependent effect | Activity (Leishmania major): 38% | IC50 (PC-3): 85 nM | Activity (HCT-116 [11]): 34.8% | Activity [12]: 68% | Activity (K562 [13]): 68.6% | Activity (K562 [14]): 50.3% | Activity (Sus scrofa): 10% | IC50 (K562 [15]): 50.8 nM | Activity (HCT-116 [16]): 30.9% | Activity [17]: 87% | IC50 (CDK9/cyclin T1): 64 nM | Activity (K562 [18]): 27.8% | Activity (K562 [19]): 20.7% | Activity (K562 [20]): Dose-dependent effect | Activity (HCT-116 [21]): 40%
